Each structure is given as a SMILES string. Values after ≈ are worked out from the molar mass of the structure shown. Active and inactive are the calls of the source.

In assay [1] the test system is Candida albicans. Kind of assay: Antimicrobial activity against Candida albicans FH1 dissociated biofilms at cell density of 10^8 cells/ml after 48 hrs by XTT assay. It counts as functional. The following applies: FH1, 48 h. Summed up: (§1)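 Polystyrene-well biofilms (48 h, 37°C) washed, then broken up in 100 µl RPMI by scraping and aspiration. Cells used undiluted (about 2 x 10^8 cells/ml equivalent) or adjusted by A600 against a hemacytometer-calibrated yeast standard curve. Drug exposure at 37°C for 48 h (caspofungin 24 h), then XTT/menadione read at 490 nm.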
For orientation: Tetrazolium assays rely on reduction of a dye to a coloured formazan, in cell work by metabolically active cells.

The test system of assay [2] is Candida albicans. Kind of assay: Antimicrobial activity against Candida albicans FH1 at planktonic cell density of 10^3 cells/ml after 48 hrs by XTT assay. The class given is functional. The following applies: FH1, 48 h. Summed up:
(§2)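 YNB-grown yeast (50 mM glucose, room temperature, shaken, to ~2 x 10^8 cells/ml) washed into MOPS-buffered RPMI 1640 with L-glutamine and set to the stated density. Exposed to twofold serial drug dilutions (1,024 to 0.0313 µg/ml) at 37°C, 48 h (caspofungin 24 h), with drug-free controls. Read-out: XTT (0.5 g/liter) plus 1 µM menadione, formazan at 490 nm.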

Assay [3] deals with Candida albicans. The assay is described as follows: Antimicrobial activity against Candida albicans SC5314 intact biofilms after 48 hrs by XTT assay. The class given is functional. The following applies: SC5314, 48 h. Summed up: (§3)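 Biofilm seeded at 1 x 10^6 cells/ml in RPMI in polystyrene microtiter wells and grown 48 h at 37°C in a moist chamber. Washed once and drug added to the same well (twofold dilutions, 1,024 to 0.0313 µg/ml) for 48 h at 37°C (caspofungin 24 h). Read-out: XTT/menadione reduction at 490 nm.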

Assay [4] deals with Candida albicans. Kind of assay: Antimicrobial activity against Cdr1, Cdr2 and Mdr1 deficient Candida albicans DSY1050 dissociated biofilms at cell density of 10^8 cells/ml after 48 hrs by XTT assay. It counts as functional. The following applies: DSY1050, 48 h. Summed up: as §1
For assay [5], the system named is Candida albicans. The assay is described as follows: Antimicrobial activity against Candida albicans SC5314 dissociated biofilms grown on polyvinylchloride catheter surface at cell density of 10^8 cells/ml at 0.25 to 8 ug/ml by XTT assay. It counts as functional, organism-based. Summed up:
(§4)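 1-cm discs of denture acrylic, PVC catheter or silicone elastomer-coated latex catheter, ethylene-oxide sterilised. Seeded with 1 ml of 1 x 10^6 cells/ml, adhesion 90 min at 37°C, washed, grown 48 h at 37°C in RPMI. Biofilm scraped off, set to 1 x 10^3 or 1 x 10^8 cells/ml, exposed to fluconazole, read by XTT at 490 nm.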

The test system of assay [6] is Candida albicans. Kind of assay: Antimicrobial activity against Candida albicans GDH2346 at planktonic cell density of 10^8 cells/ml after 48 hrs by XTT assay. The class given is functional. The following applies: GDH2346, 48 h. Summed up: as §2
Assay [7] deals with Candida albicans. The assay is described as follows: Antimicrobial activity against Candida albicans SC5314 dissociated biofilms at cell density of 10^3 cells/ml after 48 hrs by XTT assay. The class given is functional. The following applies: SC5314, 48 h. Summed up:
as §1

For assay [8], the system named is Candida albicans. The assay is described as follows: Antimicrobial activity against Candida albicans GDH2346 at planktonic cell density of 10^3 cells/ml after 48 hrs by XTT assay. It counts as functional. The following applies: GDH2346, 48 h. Summed up:
as §2

Assay [9] deals with Candida albicans. Kind of assay: Antimicrobial activity against Cdr1, Cdr2 and Mdr1 deficient Candida albicans DSY1050 intact biofilms after 48 hrs by XTT assay. It counts as functional. The following applies: DSY1050, 48 h. Summed up:
as §3

Assay [10] concerns Candida albicans. The assay is described as follows: Antimicrobial activity against fluconazole-resistant Candida albicans FH5 intact biofilms after 48 hrs by XTT assay. It counts as functional. The following applies: FH5, 48 h. Summed up: as §3
In assay [11] the test system is Candida albicans. The assay is described as follows: Antimicrobial activity against Candida albicans GDH2346 intact biofilms after 48 hrs by XTT assay. It counts as functional. The following applies: GDH2346, 48 h. Summed up:
as §3

For assay [12], the system named is Candida albicans. Kind of assay: Antimicrobial activity against Candida albicans SC5314 dissociated biofilms grown on polyvinylchloride catheter surface at cell density of 10^3 cells/ml at 0.25 to 8 ug/ml by XTT assay. The class given is functional, organism-based. Summed up: as §4
Assay [13] has as its system Candida albicans. The assay is described as follows: Antimicrobial activity against fluconazole-resistant Candida albicans FH5 dissociated biofilms at cell density of 10^8 cells/ml after 48 hrs by XTT assay. It counts as functional. The following applies: FH5, 48 h. Summed up:
as §1

The test system of assay [14] is Candida albicans. The assay is described as follows: Antimicrobial activity against Cdr1, Cdr2 and Mdr1 deficient Candida albicans DSY1050 at planktonic cell density of 10^8 cells/ml after 48 hrs by XTT assay. The class given is functional. The following applies: DSY1050, 48 h. Summed up: as §2
In assay [15] the test system is Candida albicans. Kind of assay: Antimicrobial activity against Candida albicans planktonic forms. The class given is functional. Summed up:
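Yeast grown in YNB/50 mM glucose at room temperature to about 2 x 10^8 cells/ml, washed, and resuspended in MOPS-buffered RPMI 1640. Tested at 2 x 10^3 cells/ml (standard) or at densities from 1 x 10^3 to 1 x 10^8 cells/ml. Incubated with twofold drug dilutions at 37°C for 48 h (caspofungin 24 h). XTT-menadione read-out at 490 nm.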

The subject of assay [16] is Candida albicans. The assay is described as follows: Antimicrobial activity against Chk1 deficient Candida albicans CHK21 intact biofilms after 48 hrs by XTT assay. The class given is functional. The following applies: CHK21, 48 h. Summed up: as §3

For the compound `OC(Cn1cncn1)(Cn1cncn1)c1ccc(F)cc1F` [FLUCONAZOLE], the MIC80 was > 512 µg/mL in the assay on Candida albicans [1]; 4 µg/mL (≈ 13.1 µM) in the assay with Candida albicans [2]; > 512 µg/mL against Candida albicans [3]; > 64 µg/mL with Candida albicans [4]; > 512 µg/mL in the assay on Candida albicans [6]; 0.25 µg/mL (≈ 0.816 µM) against Candida albicans [7]. Further, the MIC80 was 2 µg/mL (≈ 6.53 µM) in the assay with Candida albicans [8]; > 64 µg/mL in the assay with Candida albicans [9]; > 512 µg/mL in the assay with Candida albicans [10]; > 512 µg/mL against Candida albicans [11]; > 512 µg/mL against Candida albicans [13]; > 64 µg/mL in the assay on Candida albicans [14]. Besides, the MIC80 in the assay on Candida albicans [16] was > 64 µg/mL. Further, the outcome in the assay with Candida albicans [5] was inactive. Also, the outcome in the assay on Candida albicans [12] was Active. In addition, in the assay with Candida albicans [15], the MIC (in general, the smallest concentration in the dilution series that meets the test's criterion for growth inhibition) is 2 µg/mL (≈ 6.53 µM).

Values taken from ChEMBL document CHEMBL1157378, “Role for cell density in antifungal drug resistance in Candida albicans biofilms” (2007).
